Experimental data pooled from the literature.
Protocols differ between the studies behind these lines.
F12: Coagulation factor XII (F12, Homo sapiens, UniProt P00748)
CYP3A4: Cytochrome P450 3A4 (CYP3A4, Homo sapiens, UniProt P08684)
ADORA2B: Adenosine receptor A2b (ADORA2B, Homo sapiens, UniProt P29275)

SMILES	target	assay	test system	conditions	measurement	result
O=c1oc(-c2ccco2)nc2ccccc12	F12	enzyme activity, inhibitor, absorbance		pH 7.4	IC50	> 50 µM
O=c1cc(-c2ccc(O)cc2)oc2c([C@@H]3OC[C@H](O)[C@H](O)[C@H]3O)c(O)c([C@@H]3O[C@H](CO)[C@@H](O)[C@H](O)[C@H]3O)c(O)c12	Calcium/calmodulin-dependent protein kinase type II subunit gamma (CAMK2G, Homo sapiens, UniProt Q13555)	enzyme activity, inhibitor			IC50	189 µM
CO[C@]1(C(=O)N[C@@H](C)c2ccc(-n3cc(F)cn3)nc2)CC[C@H](c2nc(C)cc(Nc3cc(C)[nH]n3)n2)CC1	CYP3A4	enzyme activity, inhibitor	human, liver microsomes		Ki	24 µM
Oc1ccc2c(c1)CC[C@H](c1ccccc1)[C@@H]2c1ccc(OCCN2CCCC2)cc1	Progesterone receptor (PGR, Homo sapiens, UniProt P06401)	ligand displacement, radioligand			IC50	0.069 µM
CC(C)=CCNc1ncnc2c1ncn2[C@@H]1O[C@H](CO)[C@@H](O)[C@H]1O	ADORA2B	G protein activation, agonist			EC50	84 µM
COc1ccc(-c2cc(OCC(=O)N(C)Cc3cccnc3C)nc(-n3nc(C)cc3C)n2)cc1	Leucyl-cystinyl aminopeptidase (LNPEP, Homo sapiens, UniProt Q9UIQ6)	enzyme activity, inhibitor, fluorescence			IC50	0.157 µM
COc1cc(O)c2c(c1)C(=O)c1cc(C)cc(O)c1C2=O	CYP3A4	enzyme activity, inhibitor	human, liver microsomes	pH 7.4, testosterone probe	IC50	13.5 µM
CN(C)c1ncnc2c1ncn2[C@@H]1O[C@H](CO)[C@@H](O)[C@H]1O	ADORA2B	G protein activation, agonist			EC50	22 µM
O=c1oc(-c2cccnc2)nc2ccccc12	F12	enzyme activity, inhibitor, absorbance		pH 7.4	IC50	> 50 µM
